Data from ChEMBL document CHEMBL3525985, “Regiospecificity and stereospecificity of human UDP-glucuronosyltransferases in the glucuronidation of estriol, 16-epiestriol, 17-epiestriol, and 13-epiestradiol” (Drug Metab Dispos, 2013).
Blank lines part the entries; values can stand above or below the molecule they belong to.

Columns and labels:
Format in all cases: ADME
[1] = target: T1, UDP-glucuronosyltransferase 2B15 (Homo sapiens, UniProt P54855); assay: Drug metabolism assessed as recombinant human C-terminal […]-mediated 17-epiestriol-3-glucuronide formation at 200 uM after 15 to 60 mins by HPLC analysis in presence of UDPGA; settings: recombinant enzyme
T1 sequence (P54855 whole entry): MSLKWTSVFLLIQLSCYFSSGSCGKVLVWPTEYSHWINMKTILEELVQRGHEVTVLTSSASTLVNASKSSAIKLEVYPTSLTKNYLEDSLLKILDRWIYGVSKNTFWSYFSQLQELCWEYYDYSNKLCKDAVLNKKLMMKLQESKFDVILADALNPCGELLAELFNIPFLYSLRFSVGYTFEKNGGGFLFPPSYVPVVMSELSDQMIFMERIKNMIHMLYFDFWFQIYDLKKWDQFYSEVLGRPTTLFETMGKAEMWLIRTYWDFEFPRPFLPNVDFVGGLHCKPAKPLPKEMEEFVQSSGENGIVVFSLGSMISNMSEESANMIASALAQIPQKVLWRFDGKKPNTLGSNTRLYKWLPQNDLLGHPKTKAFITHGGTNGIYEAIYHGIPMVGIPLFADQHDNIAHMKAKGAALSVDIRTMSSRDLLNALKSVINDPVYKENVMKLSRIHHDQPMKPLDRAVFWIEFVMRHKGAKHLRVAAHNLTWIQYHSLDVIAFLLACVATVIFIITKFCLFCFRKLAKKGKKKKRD

Liver microsome = assay: Drug metabolism in human liver microsomes assessed as 17-epiestriol-3-glucuronide formation after 15 to 60 mins by Michaelis-Menten equation analysis in presence of UDPGA
How it was run: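 Pooled human liver microsomes (30 donors), 0.5 or 10 µg, with alamethicin at 5% of total protein. Incubated with 50 mM phosphate pH 7.4, 10 mM MgCl₂, 5 mM UDPGA and 10% DMSO for 15–60 min at 37°C. Each glucuronide regioisomer quantified by HPLC, in triplicate, with substrate consumption at or below 10%.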

[2] = target: T2, UDP-glucuronosyltransferase 2B7 (Homo sapiens, UniProt P16662); assay: Drug metabolism assessed as recombinant human C-terminal His-tagged UGT2B7-mediated 17-epiestriol-17-glucuronide formation at 4 mg after 5 hrs by NMR spectroscopic analysis in presence of UDPGA; settings: recombinant enzyme
T2 sequence (P16662 whole entry): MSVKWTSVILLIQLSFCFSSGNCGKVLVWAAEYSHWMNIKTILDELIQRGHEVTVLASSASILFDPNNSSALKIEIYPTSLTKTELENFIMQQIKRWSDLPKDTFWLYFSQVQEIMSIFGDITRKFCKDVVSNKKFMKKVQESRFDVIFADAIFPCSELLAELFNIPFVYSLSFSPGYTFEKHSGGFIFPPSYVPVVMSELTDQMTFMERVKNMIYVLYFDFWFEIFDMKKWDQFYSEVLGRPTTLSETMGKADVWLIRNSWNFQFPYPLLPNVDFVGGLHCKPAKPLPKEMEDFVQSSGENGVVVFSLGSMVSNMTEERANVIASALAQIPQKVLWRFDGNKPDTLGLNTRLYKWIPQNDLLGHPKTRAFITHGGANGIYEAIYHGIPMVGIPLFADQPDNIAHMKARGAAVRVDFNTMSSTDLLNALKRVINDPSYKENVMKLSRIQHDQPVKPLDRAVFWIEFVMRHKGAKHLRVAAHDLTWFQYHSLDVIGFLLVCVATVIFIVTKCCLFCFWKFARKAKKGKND
How it was run: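 Preparative biosynthesis: 4 mg 17-epiestriol with fresh UGT2B7-enriched insect-cell homogenate (about 500 mg total protein) in 25 ml. Contained 50 mM phosphate pH 7.4, 10 mM MgCl₂, 50 mM UDPGA and 10% DMSO. Glucuronides fractionated by HPLC with 0.1% HCOOH eluent and 280 nm UV, then concentrated and lyophilized for NMR.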

[3] = target: T1, UDP-glucuronosyltransferase 2B15; assay: Drug metabolism assessed as recombinant human C-terminal […]-mediated 16-epiestriol-3-glucuronide formation after 15 to 60 mins by Michaelis-Menten equation analysis in presence of UDPGA; settings: recombinant enzyme
[4] = target: T2, UDP-glucuronosyltransferase 2B7; assay: Drug metabolism assessed as recombinant human C-terminal His-tagged UGT2B7-mediated 16-epiestriol-16-glucuronide formation after 15 to 60 mins by Michaelis-Menten equation analysis in presence of UDPGA; settings: recombinant enzyme
How it was run: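 For kinetics, the aglycone ranged from 0.2 to 300 μM in DMSO (10% final) with 5 mM UDPGA, 10 mM MgCl₂ and 50 mM phosphate pH 7.4. Enzyme was UGT-enriched insect cell membranes. Incubation was 15–60 min at 37°C, in triplicate, keeping substrate consumption ≤10%. Products were measured by HPLC and fitted to Michaelis-Menten. Rates were normalized to expression level.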

[5] = target: UDP-glucuronosyltransferase 1A7 (Homo sapiens, UniProt Q9HAW7); assay: Drug metabolism assessed as recombinant human C-terminal His-tagged UGT1A7-mediated 16-epiestriol-3-glucuronide formation after 15 to 60 mins by Michaelis-Menten equation analysis in presence of UDPGA; settings: recombinant enzyme
Chain of UDP-glucuronosyltransferase 1A7 (Q9HAW7 whole entry): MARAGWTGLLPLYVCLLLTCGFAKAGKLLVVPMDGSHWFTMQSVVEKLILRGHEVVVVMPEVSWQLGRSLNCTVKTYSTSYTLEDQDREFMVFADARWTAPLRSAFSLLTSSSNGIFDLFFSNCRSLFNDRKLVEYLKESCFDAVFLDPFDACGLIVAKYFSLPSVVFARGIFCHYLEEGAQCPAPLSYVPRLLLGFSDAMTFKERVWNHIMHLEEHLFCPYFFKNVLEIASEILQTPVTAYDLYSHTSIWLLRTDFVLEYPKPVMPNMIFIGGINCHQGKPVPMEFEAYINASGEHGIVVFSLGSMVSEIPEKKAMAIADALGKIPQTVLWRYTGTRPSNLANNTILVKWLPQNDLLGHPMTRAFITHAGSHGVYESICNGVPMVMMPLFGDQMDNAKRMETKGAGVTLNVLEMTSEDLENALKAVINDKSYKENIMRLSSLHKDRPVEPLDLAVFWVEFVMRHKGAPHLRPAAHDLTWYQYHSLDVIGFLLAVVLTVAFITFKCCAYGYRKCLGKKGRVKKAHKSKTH

[6] = target: T3, UDP-glucuronosyltransferase 1A8 (Homo sapiens, UniProt Q9HAW9); assay: Drug metabolism assessed as recombinant human C-terminal His-tagged UGT1A8-mediated estradiol-3-glucuronide formation at 200 uM after 15 to 60 mins by HPLC analysis in presence of UDPGA; settings: recombinant enzyme
T3 sequence (Q9HAW9 whole entry): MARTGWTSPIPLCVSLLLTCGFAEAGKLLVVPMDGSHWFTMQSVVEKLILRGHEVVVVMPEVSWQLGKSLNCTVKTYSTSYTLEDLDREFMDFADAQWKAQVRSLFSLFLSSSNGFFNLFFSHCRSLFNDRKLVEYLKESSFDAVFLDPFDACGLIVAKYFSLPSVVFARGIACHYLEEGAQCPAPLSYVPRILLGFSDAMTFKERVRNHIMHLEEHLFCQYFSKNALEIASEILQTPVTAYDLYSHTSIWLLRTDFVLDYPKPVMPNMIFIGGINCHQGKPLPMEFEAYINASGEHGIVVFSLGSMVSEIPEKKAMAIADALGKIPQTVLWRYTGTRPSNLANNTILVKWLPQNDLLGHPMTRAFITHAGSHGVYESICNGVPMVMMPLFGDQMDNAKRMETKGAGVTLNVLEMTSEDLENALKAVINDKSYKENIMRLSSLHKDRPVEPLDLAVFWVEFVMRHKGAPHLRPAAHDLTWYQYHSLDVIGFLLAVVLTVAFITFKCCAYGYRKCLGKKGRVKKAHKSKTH
How it was run: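 Screening at a single substrate concentration of 200 μM, in triplicate. The reaction used 5 or 50 µg of UGT-enriched insect cell membranes in 50 mM phosphate pH 7.4 with 10 mM MgCl₂ and 5 mM UDPGA, 10% final DMSO. Incubation was 15–60 min at 37°C. Perchloric acid stopped the reaction and supernatants were analysed by HPLC. Controls lacked UDPGA. Rates were normalized to relative UGT expression level.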

Drug metabolism [1]: metabolite_detected
Km (Liver microsome): 380 µM
Vmax (Liver microsome): 805 pmol/min/mg
Drug metabolism [2]: metabolite_detected
Structure (SMILES): C[C@]12CC[C@@H]3c4ccc(O)cc4CC[C@H]3[C@@H]1C[C@@H](O)[C@H]2O

Drug metabolism [3]: 0.5 pmol/min/mg
Drug metabolism [4]: 2700 pmol/min/mg
Drug metabolism [5]: 0.5 pmol/min/mg
Structure (SMILES): C[C@]12CC[C@@H]3c4ccc(O)cc4CC[C@H]3[C@@H]1C[C@H](O)[C@@H]2O [EPIESTRIOL]

Drug metabolism [6]: metabolite_detected
Structure (SMILES): C[C@]12CC[C@@H]3c4ccc(O)cc4CC[C@H]3[C@@H]1CC[C@@H]2O [ESTRADIOL]
